Reference: ChEMBL document CHEMBL1921699, “Cucurbitane glucosides from the root of Machilus yaoshansis” (J Nat Prod, 2011)
Active and inactive are the calls of the source. The calls are words filed in the database; no cut-off is given here.

Columns and labels:
[1] = molecular target: T1, Tyrosine-protein phosphatase non-receptor type 1 (Homo sapiens, UniProt P18031); assay: Inhibition of GST-tagged human recombinant PTP1B assessed as dephosphorylation of para-nitrophenyl phosphate after 10 mins by spectrophotometric analysis
T1 sequence (P18031 whole entry): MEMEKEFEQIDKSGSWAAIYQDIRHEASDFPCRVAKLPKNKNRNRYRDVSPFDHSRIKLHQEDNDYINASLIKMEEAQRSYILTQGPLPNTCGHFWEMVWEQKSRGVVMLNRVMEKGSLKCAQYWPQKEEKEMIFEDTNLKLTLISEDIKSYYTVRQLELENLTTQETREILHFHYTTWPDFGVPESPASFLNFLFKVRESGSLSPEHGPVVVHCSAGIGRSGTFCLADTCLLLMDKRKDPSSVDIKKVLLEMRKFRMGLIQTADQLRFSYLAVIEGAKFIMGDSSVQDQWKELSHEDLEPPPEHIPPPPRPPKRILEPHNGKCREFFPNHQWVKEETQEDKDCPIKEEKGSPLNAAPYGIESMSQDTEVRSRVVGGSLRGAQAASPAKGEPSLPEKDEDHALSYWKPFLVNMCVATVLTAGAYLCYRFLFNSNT

[2] = test system: A2780; assay: Cytotoxicity against human A2780 cells after 96 hrs by MTT assay; type: functional, cell-based; details: A2780, 96 h
Procedure, shortened: (§1)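 Tested on a human tumour panel of A2780 (ovary), HCT-8 (colon), Bel-7402 (hepatoma), BGC-823 (stomach) and A549 (lung) lines. Camptothecin was the positive control.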

[3] = test system: HCT-8; assay: Cytotoxicity against human HCT8 cells after 96 hrs by MTT assay; type: functional, cell-based; details: HCT-8, 96 h; procedure, shortened: as §1
[4] = test system: Bel-7402; assay: Cytotoxicity against human Bel7402 cells after 96 hrs by MTT assay; type: functional, cell-based; details: Bel-7402, 96 h; procedure, shortened: as §1
[5] = Cytotoxicity against human […] cells after 96 hrs by MTT assay; type: functional, cell-based; procedure, shortened: as §1
[6] = test system: A549; assay: Cytotoxicity against human A549 cells after 96 hrs by MTT assay; type: functional, cell-based; details: A549, 96 h; procedure, shortened: as §1
[7] = test system: Peritoneal macrophage cell; assay: (§2) Antiinflammatory activity in C57BL6J mouse peritoneal macrophages assessed as inhibition of LPS-stimulated TNFalpha secretion at 10 uM after 24 hrs by MTT assay; type: functional, cell-based
[8] = as §2; type: functional, cell-based; details: Peritoneal macrophage cell

Row | SMILES | IC50 [1] [µM] | IC50 [2] [µM] | IC50 [3] [µM] | IC50 [4] [µM] | IC50 [5] [µM] | IC50 [6] [µM] | Activity [7] | IC50 [8] [µM]
1 | CC1(C)C[C@]2(O)O[C@@H]3C[C@@]4(C)[C@@H]5CC=C6[C@@H](C=C(O[C@@H]7O[C@H](CO)[C@@H](O)[C@H](O)[C@H]7O)C(=O)C6(C)C)[C@]5(C)C(=O)C[C@]4(C)[C@H]3[C@@](C)(O)[C@]2(O)O1 | 8.63 | > 10 | > 10 | > 10 | > 10 | > 10 | inactive | –
2 | CC(=O)C1=CC[C@@]2(C)[C@@H]3CC=C4[C@@H](C=C(O[C@@H]5O[C@H](CO)[C@@H](O)[C@H](O)[C@H]5O)C(=O)C4(C)C)[C@]3(C)C(=O)C[C@]12C | – | > 10 | > 10 | > 10 | > 10 | > 10 | inactive | –
3 | C[C@H]1[C@H]2[C@@H](C[C@@]3(C)[C@@H]4CC=C5[C@@H](C=C(O[C@@H]6O[C@H](CO)[C@@H](O)[C@H](O)[C@H]6O)C(=O)C5(C)C)[C@]4(C)C(=O)C[C@]23C)O[C@@]2(O)CC(C)(C)O[C@@]12O | – | > 10 | > 10 | > 10 | > 10 | > 10 | inactive | –
4 | CC(C)(O)/C=C/C(=O)[C@](C)(O)[C@H]1[C@H](O)C[C@@]2(C)[C@@H]3CC=C4[C@@H](C=C(O[C@@H]5O[C@H](CO)[C@@H](O)[C@H](O)[C@H]5O)C(=O)C4(C)C)[C@]3(C)C(=O)C[C@]12C | – | > 10 | > 10 | > 10 | > 10 | > 10 | inactive | –
5 | CO[C@@H](CC(=O)[C@](C)(O)[C@H]1[C@H](O)C[C@@]2(C)[C@@H]3CC=C4[C@@H](C=C(O)C(=O)C4(C)C)[C@]3(C)C(=O)C[C@]12C)C(C)(C)O | – | > 10 | > 10 | > 10 | > 10 | > 10 | – | > 10
6 | CC1(C)C(=O)C(O)=C[C@@H]2C1=CC[C@@H]1[C@@]2(C)C(=O)C[C@]2(C)[C@@H]([C@@](C)(O)C(=O)C[C@@H](O)C(C)(C)O)[C@H](O)C[C@@]12C | – | > 10 | > 10 | > 10 | > 10 | > 10 | inactive | –
7 | CC1(C)C(=O)C(O[C@@H]2O[C@H](CO)[C@@H](O)[C@H](O)[C@H]2O)=C[C@@H]2C1=CC[C@@H]1[C@@]2(C)C(=O)C[C@]2(C)[C@@H]([C@@](C)(O)C(=O)C[C@H](O)C(C)(C)O)[C@H](O)C[C@@]12C | – | > 10 | > 10 | > 10 | > 10 | > 10 | inactive | –
8 | CC[C@@]1(O)C(=O)OCc2c1cc1n(c2=O)Cc2cc3ccccc3nc2-1 [CAMPTOTHECIN] | – | 0.26 | 0.26 | 0.26 | 0.26 | 0.26 | – | –
9 | CC1(C)C(=O)C(O[C@@H]2O[C@H](CO)[C@@H](O)[C@H](O)[C@H]2O)=C[C@@H]2C1=CC[C@@H]1[C@@]2(C)C(=O)C[C@]2(C)[C@@H]3[C@@H](C[C@@]12C)O[C@H](C(C)(C)O)CC(=O)[C@]3(C)O | 2.81 | > 10 | > 10 | > 10 | > 10 | > 10 | inactive | –
10 | CC(=O)[C@H]1[C@H](O)C[C@@]2(C)[C@@H]3CC=C4[C@@H](C=C(O[C@@H]5O[C@H](CO)[C@@H](O)[C@H](O)[C@H]5O)C(=O)C4(C)C)[C@]3(C)C(=O)C[C@]12C [KHEKADAENGOSIDE K] | – | > 10 | > 10 | > 10 | > 10 | > 10 | inactive | –
11 | CC1(C)C(=O)C(O[C@@H]2O[C@H](CO)[C@@H](O)[C@H](O)[C@H]2O)=C[C@@H]2C1=CC[C@@H]1[C@@]2(C)C(=O)C[C@]2(C)[C@@H]([C@@](C)(O)C(=O)C[C@@H](O)C(C)(C)O)[C@H](O)C[C@@]12C | – | > 10 | > 10 | > 10 | > 10 | > 10 | inactive | –
12 | CC1(C)C(=O)C(O)=C[C@@H]2C1=CC[C@@H]1[C@@]2(C)C(=O)C[C@]2(C)[C@@H]([C@@](C)(O)C(=O)C[C@H](O)C(C)(C)O)[C@H](O)C[C@@]12C | – | > 10 | > 10 | > 10 | > 10 | > 10 | – | > 10
13 | CC1(C)C(=O)C(O[C@@H]2O[C@H](CO)[C@@H](O)[C@H](O)[C@H]2O)=C[C@@H]2C1=CC[C@@H]1[C@@]2(C)C(=O)C[C@]2(C)[C@@H]([C@@](C)(O)C(=O)C[C@H]3NC(=O)OC3(C)C)[C@H](O)C[C@@]12C | 4.26 | > 10 | > 10 | > 10 | > 10 | > 10 | inactive | –
14 | CO[C@@H](CC(=O)[C@](C)(O)[C@H]1[C@H](O)C[C@@]2(C)[C@@H]3CC=C4[C@@H](C=C(O[C@@H]5O[C@H](CO)[C@@H](O)[C@H](O)[C@H]5O)C(=O)C4(C)C)[C@]3(C)C(=O)C[C@]12C)C(C)(C)O | – | > 10 | > 10 | > 10 | > 10 | > 10 | inactive | –
15 | CC(=O)OC(C)(C)/C=C/C(=O)[C@](C)(O)[C@H]1[C@H](O)C[C@@]2(C)[C@@H]3CC=C4[C@@H](C=C(O[C@@H]5O[C@H](CO)[C@@H](O)[C@H](O)[C@H]5O)C(=O)C4(C)C)[C@]3(C)C(=O)C[C@]12C | – | > 10 | > 10 | > 10 | 4.98 | 3.2 | inactive | –
16 | CC1(C)C(=O)C(O[C@@H]2O[C@H](CO)[C@@H](O)[C@H](O)[C@H]2O)=C[C@@H]2C1=CC[C@@H]1[C@@]2(C)C(=O)C[C@]2(C)[C@@H]([C@@]3(C)OC=CC3=O)[C@H](O)C[C@@]12C | – | > 10 | > 10 | > 10 | > 10 | > 10 | inactive | –
